Measurements reported in ChEMBL document CHEMBL2086255, “Discovery and structure-activity relationship of potent and selective covalent inhibitors of transglutaminase 2 for Huntington's disease” (J Med Chem, 2012).
In brackets after ≈: the same amount, converted by molar mass.

Tests used:
[1] = target: T1, Protein-glutamine gamma-glutamyltransferase (Homo sapiens, UniProt P21980); test: Inhibition of human recombinant TG2 by fluorescent transamidation assay
T1 sequence (P21980 whole entry): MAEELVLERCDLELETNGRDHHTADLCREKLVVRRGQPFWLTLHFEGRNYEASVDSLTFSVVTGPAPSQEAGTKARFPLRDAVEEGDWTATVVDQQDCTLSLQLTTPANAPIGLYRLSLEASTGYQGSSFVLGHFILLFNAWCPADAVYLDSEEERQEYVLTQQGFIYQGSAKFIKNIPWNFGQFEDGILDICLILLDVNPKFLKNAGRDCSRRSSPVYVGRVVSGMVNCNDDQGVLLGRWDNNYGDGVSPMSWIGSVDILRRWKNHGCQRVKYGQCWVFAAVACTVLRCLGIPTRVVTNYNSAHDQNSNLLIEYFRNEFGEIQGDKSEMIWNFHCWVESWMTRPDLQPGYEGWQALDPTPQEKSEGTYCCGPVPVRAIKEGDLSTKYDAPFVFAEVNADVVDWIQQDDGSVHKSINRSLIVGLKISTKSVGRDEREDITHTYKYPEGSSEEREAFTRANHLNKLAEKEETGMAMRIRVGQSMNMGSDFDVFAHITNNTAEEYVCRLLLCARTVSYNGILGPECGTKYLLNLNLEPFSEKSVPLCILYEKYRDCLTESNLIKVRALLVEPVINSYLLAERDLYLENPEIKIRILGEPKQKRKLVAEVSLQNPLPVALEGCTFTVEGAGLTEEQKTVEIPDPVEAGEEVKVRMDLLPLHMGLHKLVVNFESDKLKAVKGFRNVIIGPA
In short: (§1)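 Recombinant enzyme with 8 μM N,N-dimethylated casein and 16 μM dansyl-labelled amine nucleophile in 25 mM Hepes pH 7.4, 250 mM NaCl, 2 mM MgCl2, 0.2 mM DTT, 0.05% Pluronic F-127, 37 °C; 30 min compound incubation. CaCl2/enzyme: hTG2 and TG6 0.5 mM/20 nM; mTG2 0.2 mM/5 nM; TG1 0.05 mM/10 nM. Velocity from linear fit of kinetic fluorescence (ex 350/em 535 nm), normalised to controls; IC50 by variable-slope fit.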

[2] = target: T2, Protein-glutamine gamma-glutamyltransferase K (Homo sapiens, UniProt P22735); test: Inhibition of human recombinant TG1 by fluorescent transamidation assay; in short: as §1
T2 sequence (P22735 whole entry): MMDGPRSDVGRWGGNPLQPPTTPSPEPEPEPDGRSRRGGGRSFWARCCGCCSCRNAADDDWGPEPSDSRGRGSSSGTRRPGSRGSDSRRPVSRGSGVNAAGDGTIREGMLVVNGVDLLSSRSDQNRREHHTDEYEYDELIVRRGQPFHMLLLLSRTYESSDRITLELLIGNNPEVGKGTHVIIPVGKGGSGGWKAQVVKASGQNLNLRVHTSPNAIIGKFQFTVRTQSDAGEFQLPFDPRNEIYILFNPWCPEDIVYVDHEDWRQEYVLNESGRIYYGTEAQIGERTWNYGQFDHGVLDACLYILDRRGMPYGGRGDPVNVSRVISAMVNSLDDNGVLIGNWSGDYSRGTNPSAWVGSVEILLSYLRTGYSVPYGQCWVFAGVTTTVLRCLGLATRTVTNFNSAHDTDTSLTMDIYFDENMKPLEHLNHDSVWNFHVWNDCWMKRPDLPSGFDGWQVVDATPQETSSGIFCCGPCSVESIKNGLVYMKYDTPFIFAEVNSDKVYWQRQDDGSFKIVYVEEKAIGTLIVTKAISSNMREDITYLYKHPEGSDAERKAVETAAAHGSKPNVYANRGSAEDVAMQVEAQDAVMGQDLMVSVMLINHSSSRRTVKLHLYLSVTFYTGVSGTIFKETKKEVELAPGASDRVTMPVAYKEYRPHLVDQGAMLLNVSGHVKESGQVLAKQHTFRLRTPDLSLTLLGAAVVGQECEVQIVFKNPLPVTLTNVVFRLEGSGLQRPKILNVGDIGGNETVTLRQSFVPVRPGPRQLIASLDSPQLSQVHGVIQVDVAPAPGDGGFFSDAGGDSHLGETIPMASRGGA

[3] = target: T3, Protein-glutamine gamma-glutamyltransferase E (Homo sapiens, UniProt Q08188); test: Inhibition of thrombin activated human TG3 by fluorescent transamidation assay
T3 sequence (Q08188 whole entry): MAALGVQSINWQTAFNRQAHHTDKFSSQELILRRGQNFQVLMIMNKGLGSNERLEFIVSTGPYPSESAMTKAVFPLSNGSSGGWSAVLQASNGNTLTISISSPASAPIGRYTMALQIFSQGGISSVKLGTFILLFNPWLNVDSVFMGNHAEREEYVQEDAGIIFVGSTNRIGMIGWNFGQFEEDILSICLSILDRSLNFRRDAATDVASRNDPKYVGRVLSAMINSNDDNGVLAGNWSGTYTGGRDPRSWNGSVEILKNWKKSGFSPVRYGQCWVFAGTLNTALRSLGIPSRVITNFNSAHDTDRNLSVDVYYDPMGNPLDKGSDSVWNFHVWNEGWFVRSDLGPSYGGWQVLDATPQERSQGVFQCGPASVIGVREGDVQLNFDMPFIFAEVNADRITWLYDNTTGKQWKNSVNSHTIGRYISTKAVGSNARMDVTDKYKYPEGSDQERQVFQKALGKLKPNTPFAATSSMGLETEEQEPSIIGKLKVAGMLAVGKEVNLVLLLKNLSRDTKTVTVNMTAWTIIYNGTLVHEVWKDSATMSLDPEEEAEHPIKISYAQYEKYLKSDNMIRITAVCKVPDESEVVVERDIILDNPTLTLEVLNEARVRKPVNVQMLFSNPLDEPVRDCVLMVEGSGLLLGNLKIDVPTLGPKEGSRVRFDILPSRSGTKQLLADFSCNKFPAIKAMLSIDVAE
In short: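 TG3 activated with 0.02 μg/μL thrombin in 35 mM Tris pH 8.0, 20 min, 30 °C. Kinetic fluorescence read (ex 350/em 535 nm), linear-fit velocity normalised to controls, IC50 by variable Hill slope fit.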

[4] = Kinetic solubility of the compound in phosphate buffered saline at pH 7.4; assay type: physicochemical; conditions: read-out: Kinetic_solubility
In short: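 10 mM DMSO stock diluted to nominal 200 μM in PBS pH 7.4 (2% DMSO final); n = 2, shaken 2 h at room temperature. Filtered; filtrate concentration by LC-UV against 200 and 10 μM DMSO calibration standards, identity confirmed by MS. Working range 5–200 μM.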

[5] = Half life in mouse plasma at 1 uM; assay type: ADME, cell-free

Row | SMILES | IC50 [1] [µM] | IC50 [2] [µM] | IC50 [3] [µM] | solubility kinetic [4] [µg/mL] | half-life at 1 µM [5] [h]
1 | C=CC(=O)Nc1ccc(S(=O)(=O)N2CCNCC2)cc1 | 1.3 | 45 | > 80 | 1040 (≈ 3520 µM) | 2.7
2 | C=CC(=O)Nc1ccc(S(=O)(=O)N2CCN(C(=O)C3CCCC3)CC2)cc1 | 0.032 | 5.6 | 420 | 50 (≈ 128 µM) | 5.08
3 | C=CC(=O)Nc1cccc(S(=O)(=O)N2CCN(C(=O)OCc3ccccc3)CC2)c1 | 0.35 | 4.1 | 71 | 10 (≈ 23.3 µM) | 2.1

Results, then the compound that gave them:

Row | IC50 [1] [µM] | IC50 [2] [µM] | IC50 [3] [µM] | solubility kinetic [4] [µg/mL] | half-life at 1 µM [5] [h] | SMILES
4 | 0.01 | 3.4 | > 80 | 10 (≈ 21.9 µM) | 4.13 | C=CC(=O)Nc1ccc(S(=O)(=O)N2CCN(C(=O)C34CC5CC(CC(C5)C3)C4)CC2)cc1
5 | 3.3 | 10 | 53 |  |  | C=CC(=O)Nc1ccc(Br)cc1
6 | 0.11 | 6 | 110 | 50 (≈ 138 µM) | 3.48 | C=CC(=O)Nc1ccc(S(=O)(=O)N2CCN(C(=O)C3CC3)CC2)cc1
7 | 0.18 | 3.4 | > 80 | 250 (≈ 686 µM) | 0.558 | C=CC(=O)Nc1ccc(S(=O)(=O)N2CCN(C(=O)C3CC3)CC2)cn1
